# Compound activity deposited in PubChem by several laboratories.
# In the library only some 2.8% were active in any assay of this set; here they are far more common.
# PP1 inh = blocks human PP1-alpha phosphatase, a PP5 counter-screen; P62136; purified PP1alpha, OMFP fluorescence; inhibition, % at 6.7 µM; 320,000 compounds, 0.9% hits; AID 2235;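 active = inhibition above the mean inhibition of all tested compounds plus 3 SD, computed separately for each screening campaign, cut at about 15% in these data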
# T cruzi repl = blocks replication of Trypanosoma cruzi | inhibition, % (concentration not given with the values) | T. cruzi beta-gal in NIH3T3, luminescence, 90 h | 300,000 compounds, 1.4% hits | AID 1885;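 active = mean inhibition across valid replicates above about 55%, limit read from the data; inconclusive = mean below that limit but half or more replicates reach it; inactive = mean below it, under half of replicates reach it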;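 note: signal also drops with host cell toxicity which is not excluded here; 0% = plate median of DMSO wells and 100% = zero luminescence signal; higher percent means less beta-gal luminescence so fewer parasites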
#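 Assay system: NIH/3T3 host cells with β-galactosidase reporter T. cruzi; input: 5,000 host fibroblasts per well; compound: single 50 nL compound addition per well in DMSO; timing: ≥90 h infection period, 3 h prior cell attachment; measured by: GalScreen β-gal luminescence, detergent lysis, 60 min; evaluation: percent inhibition of parasite-derived β-gal signal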
# p-CIP stab down = p/CIP protein destabilization | decrease of EGFP signal, % at 10 µM | AID 1984 | 290,000 compounds, 0.01% hits | Q05BA5 | F442A p/CIP-EGFP cells, EGFP fluorescence, 16 h;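 active = EGFP signal decrease of at least 30% at 10 µM or well 3 SD below plate mean, unless failing retest; inactive = the rest, including hits failing retest or dose response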
# Target sequence (Q05BA5 1-1403): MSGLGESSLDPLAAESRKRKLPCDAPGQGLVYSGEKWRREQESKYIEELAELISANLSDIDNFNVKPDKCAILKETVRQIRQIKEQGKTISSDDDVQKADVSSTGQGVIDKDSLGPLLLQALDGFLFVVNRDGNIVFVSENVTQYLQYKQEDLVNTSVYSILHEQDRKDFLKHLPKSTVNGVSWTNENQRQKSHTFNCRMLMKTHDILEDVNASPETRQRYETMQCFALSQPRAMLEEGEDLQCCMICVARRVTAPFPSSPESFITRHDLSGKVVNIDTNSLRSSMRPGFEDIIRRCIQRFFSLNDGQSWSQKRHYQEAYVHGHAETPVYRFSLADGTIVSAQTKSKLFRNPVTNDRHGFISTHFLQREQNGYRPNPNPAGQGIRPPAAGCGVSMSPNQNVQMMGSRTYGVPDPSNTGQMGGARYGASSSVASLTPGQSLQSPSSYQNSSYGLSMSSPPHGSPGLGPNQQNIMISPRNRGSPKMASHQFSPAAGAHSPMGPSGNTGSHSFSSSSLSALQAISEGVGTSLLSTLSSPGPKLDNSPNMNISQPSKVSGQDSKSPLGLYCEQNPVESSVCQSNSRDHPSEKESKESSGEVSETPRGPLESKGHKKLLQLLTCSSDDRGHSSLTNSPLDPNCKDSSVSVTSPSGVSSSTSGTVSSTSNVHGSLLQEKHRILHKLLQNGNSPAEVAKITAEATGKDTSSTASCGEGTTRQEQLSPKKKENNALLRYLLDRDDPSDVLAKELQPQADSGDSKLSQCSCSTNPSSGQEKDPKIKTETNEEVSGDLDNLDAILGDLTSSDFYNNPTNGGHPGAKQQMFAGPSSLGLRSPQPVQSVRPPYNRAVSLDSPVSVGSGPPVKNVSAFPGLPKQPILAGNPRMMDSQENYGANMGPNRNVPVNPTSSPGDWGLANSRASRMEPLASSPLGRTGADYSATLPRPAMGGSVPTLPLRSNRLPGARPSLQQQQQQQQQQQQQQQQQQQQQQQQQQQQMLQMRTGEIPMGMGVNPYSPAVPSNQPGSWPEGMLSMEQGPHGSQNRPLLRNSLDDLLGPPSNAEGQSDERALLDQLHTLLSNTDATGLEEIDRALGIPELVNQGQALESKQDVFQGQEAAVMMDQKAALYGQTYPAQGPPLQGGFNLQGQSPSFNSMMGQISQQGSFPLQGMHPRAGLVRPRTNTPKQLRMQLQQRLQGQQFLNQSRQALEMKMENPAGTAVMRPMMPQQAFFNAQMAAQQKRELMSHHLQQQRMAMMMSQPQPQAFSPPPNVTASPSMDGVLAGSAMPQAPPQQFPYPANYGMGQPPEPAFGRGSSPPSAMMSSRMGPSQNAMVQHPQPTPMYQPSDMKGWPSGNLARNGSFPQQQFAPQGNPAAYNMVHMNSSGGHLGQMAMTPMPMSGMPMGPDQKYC
# AI-2 QS modul = Vibrio harveyi AI-2 quorum sensing modulation. 300,000 compounds, 0.4% hits. Vibrio harveyi JMH597 AI-2 luminescence/OD600 ratio, 9 h; hits give low values; strain lacks LuxN and CqsS sensors; 0 = neutral-control median. activity change, % at 7.5 µM. AID 2094; in the data active = activity change below about -75%, passing the limit was not always enough; inconclusive = no clear call, values can overlap the other calls;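 note: luminescence divided by OD600 gain over 9 h not by final OD600 alone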
# UBC13 inh = blocks human UBC13 polyubiquitin chain formation. 330,000 compounds, 0.47% hits. inhibition, % at 20 µM. TR-FRET. AID 485273. P61088; in the data active = inhibition above about 45%, passing the limit was not always enough; inconclusive = no clear call, values can overlap the other calls
# JMH597 growth rt = retest: blocks Vibrio harveyi JMH597 growth | 750 compounds, 1% hits | OD600 absorbance, 9 h; lacks LuxN and CqsS sensors | growth inhibition, % at 7.5 µM | shares compounds with AI-2 QS modul;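 active = every replicate shows growth inhibition above 50%; inconclusive = at least half, but not all, replicates pass that cutoff; inactive = fewer than half of replicates pass it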
# BB721 const-QS lum = retest counter-screen: BB721 constitutive quorum sensing luminescence decrease; AID 2727; Vibrio harveyi BB721 luminescence, 9 h; shares compounds with AI-2 QS modul; inhibition, % at 7.5 µM; 750 compounds, 95% hits;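 active = inhibition above about 80% in every replicate, not just on average, limit read from the data; inconclusive = at least half of replicates past the limit, but not all; inactive = fewer than half of replicates past the limit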
# BB721 growth rt = retest: blocks Vibrio harveyi BB721 growth; shares compounds with AI-2 QS modul; OD600 absorbance, 9 h; growth inhibition, % at 7.5 µM; 750 compounds, 3% hits;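 active = every replicate shows growth inhibition above 50%; inconclusive = at least half but not all replicates above 50% inhibition; inactive = under half of replicates above 50% inhibition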
# JMH597 AI-2 mod = Vibrio harveyi AI-2 signaling luminescence modulation – JMH597 strain, confirmation. Vibrio harveyi JMH597 AI-2 quorum sensing luminescence, 9 h; luxN and CqsS knockout, AI-2 only. shares compounds with AI-2 QS modul. 750 compounds, 97% hits. inhibition, % at 7.5 µM. AID 2736;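 active = every replicate shows more than 75% inhibition of signal versus neutral control wells; inconclusive = half to three quarters of replicates exceed 75% inhibition; inactive = fewer than half of replicates exceed 75% inhibition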
# Numbers without * were called inactive; u = inconclusive; x = no result given.
SMILES,PP1 inh,T cruzi repl,p-CIP stab down,AI-2 QS modul,UBC13 inh,JMH597 growth rt,BB721 const-QS lum,BB721 growth rt,JMH597 AI-2 mod
CC(C)c1ccc(NC(=O)CNS(=O)(=O)c2ccc(F)cc2)cc1,-3,11,-14,-77*,5,10,89*,6,93*
O=C(Cn1c(=O)sc2ccccc21)Nc1ccc(S(=O)(=O)N2CCCCC2)cc1,1,14,12,-90*,-6,44,96*,28,99*
Cc1cccc(NC(=O)CN2C(=O)N/C(=C/c3cc(C)n(C(C)C)c3C)C2=O)c1,-1,u,2,38,-7,x,x,x,x
O=C1c2cccc3cccc(c23)C(=O)N1CCCN1CCN(c2ccc(F)cc2)CC1,12,47,1,9,16,x,x,x,x
CCCC1(c2ccccc2)NC(=O)N(CC(=O)NCc2ccc(OC)cc2)C1=O (stereo unspecified),-2,-11,-9,-86*,-4,-18,86*,-4,91*
COc1cccc(/C=N/n2nnnc2N)c1OCc1ccccc1Cl,1,-1,-14,5,9,x,x,x,x
CC1(C)SC[C@H](C(=O)Nc2cccc(Cl)c2)N1C=O,-1,8,-14,-93*,5,-19,98*,-35,99*
Clc1cccc(CON/C=N/c2ncnc3sccc23)c1,-4,10,0,-92*,6,44,96*,0,98*
COC(=O)Cn1c(O)c(N=NC(=O)c2ccc3c(c2)OCO3)c2ccccc21,2,-15,-2,7,-17,x,x,x,x
Cc1ccc(C2(C)NC(=O)N(CC(=O)NC(=O)NCCC(C)C)C2=O)cc1 (stereo unspecified),-1,-18,1,-85*,9,-14,90*,-38,95*
Cc1ccc(-c2ccc(SCC(=O)Nc3cc(C)on3)nn2)cc1,6,4,-15,0,-4,x,x,x,x
Cc1cc(C)n(CC(=O)NCc2ccccc2)c(=O)c1C#N,0,-12,-105,12,-6,x,x,x,x
O=C(Cn1ccc2cc(S(=O)(=O)N3CCCCC3)ccc21)NCc1ccccc1F,-1,7,-5,25,5,x,x,x,x
COc1ccc(NC(=O)CN2C(=O)NC(c3ccccc3)(c3ccccc3)C2=O)cc1,0,-3,-20,-94*,0,2,92*,14,96*
CN(C)S(=O)(=O)c1ccc(NC(=O)CN2CCC(Cc3ccccc3)CC2)cc1,-3,18,3,-91*,-5,2,94*,0,96*
CN(CC(=O)Nc1ccc(N2CCOCC2)cc1)Cc1c(O)ccc2ccccc12,-1,-23,4,26,11,x,x,x,x
O=C(Nc1ccc(S(=O)(=O)N2CCCC2)cc1)C1COc2ccccc2O1 (stereo unspecified),-2,-6,8,u,3,23,93*,-23,99*
Cc1ccccc1-c1cccc(CN2CCN(C)C(CCO)C2)c1 (stereo unspecified),0,44,0,2,0,x,x,x,x
CC1CCN(C(=O)c2cc(-c3ccco3)on2)CC1,-3,8,0,22,4,x,x,x,x
CCOc1ccc(S(=O)(=O)N2CCN(C(=O)CCC(=O)N3CCOCC3)CC2)cc1,-3,9,x,16,-5,x,x,x,x
CC(C)CC(=O)c1c(O)c(C=O)c(O)c2c1O[C@@]1(C)[C@@H](C2)C[C@H]2C[C@@H]1C2(C)C,x,x,x,x,-16,x,x,x,x
CC(C)(C)c1ccccc1OCC(=O)Nc1ncn[nH]1,9,-6,6,2,-22,x,x,x,x
CCN(CC)S(=O)(=O)c1ccc(NC(=O)Cn2c(=O)sc3ccccc32)cc1,5,-8,2,-82*,-2,17,91*,18,94*
Cc1c(Cc2ccccc2)c(=O)oc2cc(OCC(=O)N3CCC(C(=O)O)CC3)ccc12,-2,u,2,13,9,x,x,x,x
CC(=O)c1ccc(NC(=O)COC(=O)c2ccc(F)cc2F)cc1,-3,5,-27,-90*,-4,14,97*,-13,98*
SMILES,PP1 inh,T cruzi repl,p-CIP stab down,AI-2 QS modul,UBC13 inh,JMH597 growth rt,BB721 const-QS lum,BB721 growth rt,JMH597 AI-2 mod
O=C(NCc1ccc2c(c1)OCO2)Nc1cccc(Cl)c1,5,-12,-8,-91*,2,20,99*,33,99*
CC(C)c1ccc(O)c(NC(=O)c2cncc(Br)c2)c1,-1,0,2,-94*,-10,8,98*,32,98*
CC1(c2ccc(OC(F)F)cc2)NC(=O)N(CC(=O)Nc2ccc(Cl)cc2F)C1=O (stereo unspecified),2,17,-13,-94*,2,5,96*,-7,96*
CCOC(=O)c1nc2sc(C)c(C)c2c(=O)[nH]1,-1,-7,-1,41,10,x,x,x,x
O=C(CNC(=O)c1ccccc1)N/N=C/c1ccccc1Cl,1,-12,-3,-90*,-3,21,96*,15,97*
Cc1ccc2nc(C)cc(C(=O)N3CCCC(N4CCN(c5ccccc5C)CC4)C3)c2c1 (stereo unspecified),-1,7,8,1,3,x,x,x,x
O=C(/C=C/c1cccs1)NCc1cccs1,0,-5,x,-83*,0,9,92*,6,92*
CCN1CCN(c2ccc(S(=O)(=O)N3CCCCC3)cc2NC(=O)c2ccc(C)o2)CC1,-3,55*,x,-4,5,x,x,x,x
Cc1ccc(NC(=O)CCc2nc3ccccc3c(=O)[nH]2)cc1S(=O)(=O)N1CCOCC1,1,0,x,10,-3,x,x,x,x
Cc1cccc(NS(=O)(=O)c2ccc(Oc3ccccc3)cc2)n1,2,2,-3,-89*,14,25,11,-20,96*
CCn1c(SCC(=O)NC(=O)c2ccccc2OC)nc2ccccc21,-3,-14,-9,17,4,x,x,x,x
CC(C)c1ccc(S(=O)(=O)N2CCN(C(=S)NCc3ccco3)CC2)cc1,7,6,-12,-96*,1,32,100*,-39,100*
CC1CC(=O)N(CC(=O)Nc2ccc(Br)cc2)c2ccccc2S1(=O)=O (stereo unspecified),0,15,11,-83*,6,-15,96*,-17,97*
COc1ccc(CNC(=O)/C=C/c2ccccc2[N+](=O)[O-])cc1,0,17,-6,-80*,-8,14,95*,3,96*
CCC(Oc1ccccc1)C(=O)Nc1cc(C)on1 (stereo unspecified),2,6,-13,-2,4,x,x,x,x
COc1ccc(/C=C/C(=O)c2ccc(O)cc2)cc1,-7,-20,-1,-93*,-2,22,97*,6,97*
Cc1cccc(C)c1NC(=O)CNC(=O)CCC(=O)N1CCOCC1,-4,-7,x,13,3,x,x,x,x
